Calls of active or inactive are those of the source. The calls are words filed in the database; no cut-off is given here.
Legend:
[1] = AUC in ZDF rat at 10 mg/kg, po; format: ADME, organism-based; set-up: dose 10 mg/kg, route oral; settings: plasma
Outline: (§1)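 Male ZDF rats; satellite animals outside the efficacy groups were given oral doses of 3, 10 or 100 mg/kg. Plasma Cmax and AUC were calculated from these animals.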

[2] = Oral bioavailability in rat at 5 mg/kg; format: ADME, organism-based; settings: in vivo
Rattus norvegicus [3] = test: Antihypertensive activity in SHR rat assessed as decrease in arterial blood pressure at 10 mg/kg, po QD for 7 days; format: functional, Artery
Rattus norvegicus [4] = test: Antidiabetic activity in ZDF rat assessed as body weight gain at 0.1 mg/kg, po QD for 40 days (reference value: 133+/-9 g); format: functional
Outline: (§2)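 Male ZDF rats, starting at about 6 weeks old, were dosed orally once daily for 40 days in 1.5% CMC/0.2% Tween 20 suspension, n = 8/group. Body weight was followed over the study. Gain was calculated per animal from day 0 to day 40 and compared with vehicle and pioglitazone (3 mg/kg) groups. Data are mean ± SEM.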

Rattus norvegicus [5] = test: Antidiabetic activity in ZDF rat assessed as body weight gain at 100 mg/kg, po QD for 40 days (reference value: 133+/-9 g); format: functional; outline: as §2
Rattus norvegicus [6] = test: Antidiabetic activity in ZDF rat assessed as adiponectin level at 1 mg/kg, po QD for 40 days (reference value: 11.9+/-1.5 ug/ml); format: functional
Rattus norvegicus [7] = test: Antidiabetic activity in ZDF rat assessed as triglyceride level at 30 mg/kg, po QD for 40 days (reference value: 618+/-52 mg/dL); format: functional
Rattus norvegicus [8] = test: Antidiabetic activity in ZDF rat assessed as adiponectin level at 30 mg/kg, po QD for 40 days (reference value: 11.9+/-1.5 ug/ml); format: functional
[9] = Volume of distribution at steady state in rat at 1 mg/kg, iv; format: ADME, organism-based; set-up: dose 1 mg/kg, route intravenous; settings: in vivo, read-out: Vdss
[10] = AUC in rat at 5 mg/kg, po; format: ADME, organism-based; set-up: dose 5 mg/kg, route oral; settings: plasma
Rattus norvegicus [11] = test: Antidiabetic activity in ZDF rat assessed as body weight gain at 10 mg/kg, po QD for 40 days (reference value: 133+/-9 g); format: functional; outline: as §2
Rattus norvegicus [12] = test: Antidiabetic activity in ZDF rat assessed as blood glucose level at 10 mg/kg, po QD for 40 days (reference value: 771+/-60 mg/dL); format: functional
[13] = AUC in SHR rat at 1 mg/kg, po; format: ADME, organism-based; set-up: dose 1 mg/kg, route oral; settings: plasma
Outline: (§3)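 SHR received a single oral dose of 1, 3 or 10 mg/kg. Systemic exposure was determined as plasma Cmax and AUC.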

[14] = Half life in rat at 1 mg/kg, iv; format: ADME, organism-based; set-up: dose 1 mg/kg, route intravenous; settings: in vivo
Rattus norvegicus [15] = test: Antidiabetic activity in ZDF rat assessed as adiponectin level at 3 mg/kg, po QD for 40 days (reference value: 11.9+/-1.5 ug/ml); format: functional
Rattus norvegicus [16] = test: Antidiabetic activity in ZDF rat assessed as triglyceride level at 10 mg/kg, po QD for 40 days (reference value: 618+/-52 mg/dL); format: functional
Rattus norvegicus [17] = species on record: Rattus norvegicus; test: Steady state free plasma concentration in SHR rat; format: ADME, organism-based; settings: in vivo, in the assay text read “ZDF rat” for “SHR rat”
[18] = AUC in ZDF rat at 3 mg/kg, po; format: ADME, organism-based; set-up: dose 3 mg/kg, route oral; settings: plasma; outline: as §1
[19] = AUC in SHR rat at 10 mg/kg, po; format: ADME, organism-based; set-up: dose 10 mg/kg, route oral; settings: plasma; outline: as §3
Rattus norvegicus [20] = test: Antihypertensive activity in SHR rat assessed as decrease in arterial blood pressure at 10 mg/kg, po administered as single dose; format: functional, Artery
Outline: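 SHR carried aortic radiotelemetry transmitters implanted under Telazol anesthesia and recovered for at least 1 week. Rats were randomized by 2 h baseline mean BP. Each received vehicle by oral gavage on Day 0 and a single drug dose (0.3–10 mg/kg) on Day 1, with BP followed 20 h each day. The change was taken as Day 1 minus Day 0, n = 8/group.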

[21] = Cmax in ZDF rat at 3 mg/kg, po; format: ADME, organism-based; set-up: dose 3 mg/kg, route oral; settings: in vivo; outline: as §1
Rattus norvegicus [22] = test: Antidiabetic activity in ZDF rat assessed as adiponectin level at 10 mg/kg, po QD for 40 days (reference value: 11.9+/-1.5 ug/ml); format: functional
Rattus norvegicus [23] = test: Antidiabetic activity in ZDF rat assessed as blood glucose level at 30 mg/kg, po QD for 40 days (reference value: 771+/-60 mg/dL); format: functional
[24] = target: T1, Peroxisome proliferator-activated receptor alpha (Homo sapiens) (UniProt Q07869); test: Transactivation of human PPARalpha
T1 sequence (whole entry): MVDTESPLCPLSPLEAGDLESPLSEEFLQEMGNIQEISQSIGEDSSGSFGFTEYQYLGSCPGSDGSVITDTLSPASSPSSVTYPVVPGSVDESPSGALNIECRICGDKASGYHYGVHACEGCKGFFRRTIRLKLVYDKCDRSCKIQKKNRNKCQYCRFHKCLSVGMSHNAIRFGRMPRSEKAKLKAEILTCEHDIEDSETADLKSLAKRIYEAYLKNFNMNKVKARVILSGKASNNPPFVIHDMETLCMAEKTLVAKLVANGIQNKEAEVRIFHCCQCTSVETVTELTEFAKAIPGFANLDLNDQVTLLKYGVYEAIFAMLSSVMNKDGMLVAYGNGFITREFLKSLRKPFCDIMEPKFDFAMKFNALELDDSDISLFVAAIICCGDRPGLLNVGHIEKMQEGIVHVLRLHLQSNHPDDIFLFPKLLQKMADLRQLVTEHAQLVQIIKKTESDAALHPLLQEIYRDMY

Rattus norvegicus [25] = test: Antidiabetic activity in ZDF rat assessed as triglyceride level at 100 mg/kg, po QD for 40 days (reference value: 618+/-52 mg/dL); format: functional
[26] = target: T2, Type-2 angiotensin II receptor (Homo sapiens, UniProt P50052); test: Binding affinity to human Angiotensin receptor 2
T2 sequence (P50052 whole entry): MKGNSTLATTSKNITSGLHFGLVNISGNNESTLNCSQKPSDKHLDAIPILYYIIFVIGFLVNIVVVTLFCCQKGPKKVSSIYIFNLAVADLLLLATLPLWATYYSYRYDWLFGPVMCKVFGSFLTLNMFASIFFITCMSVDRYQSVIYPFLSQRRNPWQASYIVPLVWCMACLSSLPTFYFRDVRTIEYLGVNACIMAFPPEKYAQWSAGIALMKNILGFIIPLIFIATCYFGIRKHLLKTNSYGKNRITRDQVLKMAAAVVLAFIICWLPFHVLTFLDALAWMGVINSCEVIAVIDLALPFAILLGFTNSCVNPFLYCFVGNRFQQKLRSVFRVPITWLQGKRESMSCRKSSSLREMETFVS

CCc1nc2c(C)cc(CC(C)C)nc2n1[C@H]1CCc2cc(-c3ccccc3-c3nnn[nH]3)ccc21
AUC [1]: 28000 ng·h/mL | bioavailability [2]: 80% | Activity (Rattus norvegicus [3]): >60 mmHg | Activity (Rattus norvegicus [4]): 128 g | Activity (Rattus norvegicus [5]): 202 g | Activity (Rattus norvegicus [6]): 10.2 µg/mL | Activity (Rattus norvegicus [7]): 288 mg/dL | Activity (Rattus norvegicus [8]): 24.3 µg/mL | Vd [9]: 2.9 L/kg | AUC [10]: 4950 ng·h/mL | Activity (Rattus norvegicus [11]): 200 g | Activity (Rattus norvegicus [12]): 159 mg/dL | AUC [13]: 320 ng·h/mL | half-life [14]: 2.1 h | Activity (Rattus norvegicus [15]): 11.4 µg/mL | Activity (Rattus norvegicus [16]): 393 mg/dL | Cp(f)ss (Rattus norvegicus [17]): 2.6 nM | AUC [18]: 4400 ng·h/mL | AUC [19]: 6830 ng·h/mL | Activity (Rattus norvegicus [20]): 36 mmHg | Cmax [21]: 267 ng/mL | Activity (Rattus norvegicus [22]): 24.4 µg/mL | Activity (Rattus norvegicus [23]): 140 mg/dL | Activity [24]: inactive | Activity (Rattus norvegicus [25]): 151 mg/dL | Ki [26]: > 10 µM

Source: ChEMBL document CHEMBL1800018, “Discovery of a series of imidazo[4,5-b]pyridines with dual activity at angiotensin II type 1 receptor and peroxisome proliferator-activated receptor-γ” (J Med Chem, 2011)
